Rows were chosen to be rich in hits. Some 4% of all compounds tested hit in one or more screens of this group.
MT stabilizer = microtubule stabilizers in HeLa cells. HeLa tubulin immunostaining HCS, 24 h; share of cells brighter than vehicle mean+2SD. % tubulin-high responders, % at 10 µM. 0.83% of 200,000 active. AID 2205;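 active = plate Z-score above 3 for both tubulin-high and condensed-nucleus cell shares, with cell loss under 80%, at 10 µM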;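 also: anti alpha tubulin signal scored within the nucleus-defined area of each cell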
Cl transport mod = KCC2 (human) Cl- transport modulation; Q9H2X9; KCC2 cells, thallium flux FluoZin-2 fluorescence; B-score of Tl+ flux slope (higher = more flux/activation; lower = inhibition) at 10 µM; 2.2% of 190,000 active; AID 1456;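 active = thallium flux slope and its plate-corrected score both differing from the plate sample mean at a set confidence after two filtering rounds, in either direction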;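 also: slope of fluorescence scaled to starting intensity during 10 to 20 s after thallium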
Pf gamet viab = inhibitors of late stage P. falciparum gametocyte viability | P. falciparum stage V gametocytes, ATP luminescence, 24 h | inhibition, % at 10.9 µM | 0.065% of 150,000 active | AID 743093;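 active = inhibition above the mean plus 3 SD of compounds within the control limits, set per campaign, cut at about 38% in these data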;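 also: 0% = DMSO wells and 100% = medium only without gametocytes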
WT yeast gro inh = growth inhibition of WT yeast, mitochondrial fusion screen. mitochondrial fusion phenotypic screen, WT strain. inhibition, % at 10 µM. 2.1% of 190,000 active. AID 1362; in the data active = inhibition above about 58%; tested in S. cerevisiae
bCat nuc transl = modulators of beta-catenin nuclear translocation | HeLa beta-catenin nuclear translocation, immunofluorescence imaging | nuclear translocation activity, % at 5 µM | 0.3% of 190,000 active | AID 1665;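 active = nuclear translocation activity above 50% at 5 µM, with a well cell count of 50 or more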;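 also: per-cell ratio of nuclear to cytoplasmic median beta-catenin stain intensity; plate controls were DMSO negative control for no effect and GSK-3 inhibitor IX positive control for full effect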
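test system = HeLa cells, endogenous beta-catenin | dosing = single 5 µM dose plus 0.02–20 µM confirmation series | times = compound treatment 24 h, 37°C, 5% CO2 | technique = beta-catenin immunofluorescence imaging with DAPI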
Starred values were filed as active, the others as inactive; i = inactive; . = not tested or not shown.

SMILES	MT stabilizer	Cl transport mod	Pf gamet viab	WT yeast gro inh	bCat nuc transl
CC(C)(C)c1ccc(S(=O)(=O)N2CCC(c3nc4ccc(Cl)cc4[nH]3)CC2)cc1	2	-0.86	20	69*	0
COCCOC(=O)c1[nH]c2c(c1C)C(=O)CC(c1cccs1)C2 (stereo unspecified)	23*	0.0056	-21	4	21
CC(=O)N=c1sc2ccccc2n1C	3	0.058	.	-18	-5
COc1ccc(C(=O)N(C)Cc2ccccc2)cc1Br	2	-1	7	-26	0
COC(=O)c1ccccc1NC(=O)CN(c1ccc(OC)cc1)S(C)(=O)=O	29*	-1.5	-2	14	2
O=C(COc1ccc2oc(-c3ccco3)cc(=O)c2c1)N1CCCCC1	2	0.5	-34	8	-4
CCOc1ccc(C2=Nn3c(nnc3-c3ccco3)SC2)cc1	3	0.16	5	45	0
CC(C)N1C2OC(C3OC4C(O3)N(C(C)C)S(=O)(=O)N4C(C)C)OC2N(C(C)C)S1(=O)=O (stereo unspecified)	1	.	-20	63*	-3
COc1ccc(S(=O)(=O)N2CCC(C(=O)N3CCc4ccccc4C3)CC2)cc1	3	-4*	.	7	.
CC(=O)N1c2ccc3ccccc3c2C(C)CC12CCCCC2 (stereo unspecified)	3	0.25	.	87*	.
CCOC(=O)c1cn(Cc2ccccc2)nc1-c1ccccc1	.	.	-26	.	.
CCCN(CCC)S(=O)(=O)c1ccc(C(=O)Nc2nnc(-c3cccc(OC)c3)o2)cc1	4	15*	21	-1	-2
O=c1cc(-c2ccccc2)[nH]c2nc3ccccc3n12	44*	-0.09	.	-9	1
O=C(c1ccco1)n1nc(-c2ccccc2)nc1NCc1ccco1	4	0.47	.	-7	.
CN(C)CCn1c(=S)[nH]c2ncccc2c1=O	3	2.1	.	16	0
CC(C)(C)[C@@H]1C=C(C(=O)N2CCN(Cc3ccccc3)CC2)O[C@H](OCc2ccc(CO)cc2)C1	1	-0.74	-18	70*	-3
Cc1ccc2cc(C3C(C#N)=C(N)Oc4c3ccc3cccnc43)c(=O)[nH]c2c1 (stereo unspecified)	1	.	.	0	-1
O=C(CSc1cccc(C(F)(F)F)c1)Nc1ccc(Cl)cc1Cl	2	0.0055	2	-4	-1
Cc1ccc(C)c(OCC(=O)Nc2ccc3c(c2)OCO3)c1C	23*	-1.6	.	24	.
Nc1ccc(C(=O)n2c3ccccc3c3ccccc32)cc1	45*	0.13	.	-14	.
Cc1ccc(O)c(C(=O)CC(=O)c2ccc(C(C)(C)C)cc2)c1	.	.	11	.	.
COC(=O)c1ccccc1NC1=C/C(=N\S(=O)(=O)c2cccs2)c2ccccc2C1=O	4	.	.	62*	4
COC(=O)c1sc(-c2ccccc2)cc1NC(=O)c1ccc(F)cc1	4	1.5	.	3	0
Cc1nc2c(-c3ccc(F)cc3)c(C)nn2c(C)c1CCC(=O)N1CCC(Cc2ccccc2)CC1	3	-0.72	.	65*	0
Cc1cc(C)n(CCc2nc(-c3ccc(-c4ccccc4)cc3)cs2)n1	2	-0.042	.	18	5
SMILES	MT stabilizer	Cl transport mod	Pf gamet viab	WT yeast gro inh	bCat nuc transl
Cc1ccccc1OCC(=O)NNC(=O)Nc1ccc(Cl)cc1	3	.	-2	18	76*
Cn1cccc1/C=N/NC(=O)CSc1nc2ccccc2[nH]1	.	-0.28	-12	.	-1
CSc1ccc(N2C(=O)NC3(CCCCC3)C2=O)cc1	6	.	.	2	-1
Cc1cc2nc3n(c2cc1C)CC1CC(C(=O)NCCc2cccs2)N(C)C31 (stereo unspecified)	.	-0.84	.	.	0
CC(C)c1ccc(N(CCc2ccccn2)C(=O)C(C)(C)C)cc1	.	.	-10	.	.
O=C1CCC(/C=C/c2ccccc2)=NN1Cc1ccccc1Cl	3	.	-8	60*	-2
c1ccc(C(c2ccccc2)c2nc(-c3cccnc3)no2)cc1	2	.	-18	86*	2
CCN(CC)C(=S)Oc1ccc(Cl)cc1Cl	.	-0.57	-22	.	-1
CC(C)(C)NC(=S)Nc1ccc(Nc2ccccc2)cc1	4	.	-30	73*	.
CCCOC(=O)c1c(NC(=O)C2C3C=CC(C3)C2C(=O)O)sc2c1CCC(C)C2 (stereo unspecified)	1	-3.1*	22	-7	4
O=C(CSc1nc2ccccc2c(=O)n1Cc1ccco1)NCc1ccccc1	3	4*	.	.	.
O=C1C=C(Nc2ccc(O)cc2)CC(c2ccco2)C1 (stereo unspecified)	46*	1.9	-44	10	10
COc1ccc(/C=C(/C(=O)NCc2ccccc2)c2ccccc2)cc1	3	-3.2	.	33	1
Clc1ccc(SCCOCCN2CCCCC2)cc1	2	1	25	12	1
CC(C)(C)C1CCC(OC(=O)CN2CCCCC2)CC1 (stereo unspecified)	.	-0.055	14	.	1
O=C(NC(=S)N(Cc1ccccc1)c1ccccn1)C1CCCCC1	4	0.03	-12	-23	-2
CCOC(=O)C1CCC(CN(Cc2ccccc2C)S(=O)(=O)c2ccc([N+](=O)[O-])cc2)CC1 (stereo unspecified)	4	-0.49	.	74*	-2
Cc1c(NC(=O)c2ccc3c(c2)OCO3)cccc1-c1nc2ccccc2o1	3	.	-2	20	-3
O=C(CCNC(=O)c1ccc([N+](=O)[O-])cc1)Nc1nccs1	2	0.16	-2	-28	1
COc1ccc(NC(=S)N(CCc2c(C)[nH]c3ccc(C)cc23)Cc2cccs2)cc1	5	-1.2	.	66*	0
OCCNCc1cc(Br)ccc1OCc1ccc(Cl)cc1Cl	3	0.0062	.	58*	3
O=C(COc1cccnc1[N+](=O)[O-])c1ccc(Cl)s1	.	-0.7	-53	.	0
CCOC(=O)c1c(C)oc2c1c(C(c1cccnc1)N1CCCCC1)c(O)c1ccccc12 (stereo unspecified)	1	-0.027	19	71*	-1
Cc1ccc(S(=O)(=O)N2CCC(C(=O)N3Cc4ccccc4C3)CC2)cc1	1	-0.13	15	-6	-6
CCCCOC(=O)CSc1nnc(-c2ccc(Cl)cc2Cl)o1	5	.	.	60*	0
SMILES	MT stabilizer	Cl transport mod	Pf gamet viab	WT yeast gro inh	bCat nuc transl
Oc1c(C=Nc2ccccc2Cl)[nH]c2ccccc12	.	i	-13	.	0
N#CCc1ccc(NS(=O)(=O)c2ccc(C3CCCCC3)cc2)cc1	4	0.73	-14	62*	0
CC1CCCC(NC(=S)NC(=O)c2cncc(Br)c2)C1C (stereo unspecified)	3	51*	10	62*	-3
C/C=C(\C)CN1CCN(c2cc(C)ccc2C)CC1	4	.	.	59*	-3
CCC1Oc2ccc(C)cc2N(CC(=O)N(Cc2ccc(C)o2)C2CCCC2)C1=O (stereo unspecified)	4	-0.72	4	65*	-1
Cn1cccc1/C=C1\SC(=O)N(c2ccc(O)cc2)C1=O	3	-2	16	-6	0
C=CCN(CC=C)C(=S)NC(=O)/C=C/c1ccc(C)cc1	8	15*	14	-9	2
Cc1occc1C(=O)NNC(=O)c1ccccc1F	2	-1	-2	-6	1

Screening data (PubChem)
